# According to ChEMBL document CHEMBL4033781 (J Med Chem, 2018):
# Activity calls are given as the source filed them. No cut-off for these calls is given here.
# Columns and labels:
# [1] = tested on: Liver; assay: Metabolic stability in mouse liver S9 fraction assessed as parent compound remaining at 1 uM after 60 mins relative to control; type: ADME, tissue-based; conditions: s9, 1 h
# [2] = target: Na+/K+ ATPase alpha-1/beta-1 (Rattus norvegicus, UniProt P06685+P07340); assay: Inhibition of recombinant rat Na+/K+-ATPase alpha1/beta1 expressed in baculovirus infected insect Sf9 cell membranes using [gamma-32P]ATP as substrate preincubated for 20 mins followed by substrate addition measured after 30 mins by liquid scintillation counting
# In short: (§1)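 Rat α/β1 isoforms were expressed in baculovirus-infected Sf9 cells (72 h, 27 °C), washed in 10 mM imidazole-HCl pH 7.5 with 1 mM EGTA, and homogenised. Homogenates were assayed in 120 mM NaCl, 30 mM KCl, 3 mM MgCl₂, 0.2 mM EGTA and 30 mM Tris-HCl pH 7.4. Reactions were started with 2 mM γ[³²P]-ATP (final) and run 30 min at 37 °C. Released ³²Pi was extracted as phosphomolybdate into isobutanol and scintillation counted. Activity was taken as the 1 mM ouabain-sensitive fraction. IC50 came from single-site dose–response fits.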
# [3] = target: Voltage-gated inwardly rectifying potassium channel KCNH2 (Homo sapiens, UniProt Q12809); assay: Displacement of Tracer Red from human ERG expressed in cell membranes up to 60 uM by fluorescence polarization assay
# Voltage-gated inwardly rectifying potassium channel KCNH2, sequence (Q12809 whole entry): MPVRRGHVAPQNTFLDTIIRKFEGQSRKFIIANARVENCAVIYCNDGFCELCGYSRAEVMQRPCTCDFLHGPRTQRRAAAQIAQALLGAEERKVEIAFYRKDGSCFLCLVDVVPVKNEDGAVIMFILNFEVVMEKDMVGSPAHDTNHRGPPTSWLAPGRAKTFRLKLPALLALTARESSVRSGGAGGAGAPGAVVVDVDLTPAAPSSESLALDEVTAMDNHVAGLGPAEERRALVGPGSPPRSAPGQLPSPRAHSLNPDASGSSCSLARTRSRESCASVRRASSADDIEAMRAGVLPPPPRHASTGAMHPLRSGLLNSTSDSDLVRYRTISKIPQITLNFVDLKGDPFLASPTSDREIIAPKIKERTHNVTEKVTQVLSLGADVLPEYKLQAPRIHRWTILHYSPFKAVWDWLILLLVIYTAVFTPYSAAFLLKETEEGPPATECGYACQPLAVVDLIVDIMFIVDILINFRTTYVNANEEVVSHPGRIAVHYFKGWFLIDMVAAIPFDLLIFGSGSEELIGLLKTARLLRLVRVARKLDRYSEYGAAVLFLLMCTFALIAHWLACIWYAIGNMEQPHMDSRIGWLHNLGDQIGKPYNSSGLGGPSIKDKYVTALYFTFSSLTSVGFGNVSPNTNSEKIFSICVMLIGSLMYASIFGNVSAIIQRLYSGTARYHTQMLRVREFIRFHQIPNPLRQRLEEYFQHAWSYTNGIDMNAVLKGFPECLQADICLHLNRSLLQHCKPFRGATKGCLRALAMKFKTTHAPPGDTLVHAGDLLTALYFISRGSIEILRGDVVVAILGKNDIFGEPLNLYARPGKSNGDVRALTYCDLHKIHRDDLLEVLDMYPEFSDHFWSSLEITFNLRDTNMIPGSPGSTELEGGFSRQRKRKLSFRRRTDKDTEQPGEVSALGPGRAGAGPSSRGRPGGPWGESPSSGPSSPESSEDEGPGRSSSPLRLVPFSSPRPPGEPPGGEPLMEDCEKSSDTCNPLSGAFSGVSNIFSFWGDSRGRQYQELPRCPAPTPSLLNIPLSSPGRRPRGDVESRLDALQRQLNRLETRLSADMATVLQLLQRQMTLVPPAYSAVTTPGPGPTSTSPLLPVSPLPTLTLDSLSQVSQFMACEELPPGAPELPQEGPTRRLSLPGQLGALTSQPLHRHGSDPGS
# In short: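 Competitive fluorescence polarization displacement of a fluorescently tagged hERG ligand used membranes from cells stably expressing hERG. Compounds were tested up to 60 μM.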
# [4] = target: Na+/K+ ATPase alpha-3/beta-1 (Rattus norvegicus, UniProt P06687+P07340); assay: Inhibition of recombinant rat Na+/K+-ATPase alpha3/beta1 expressed in baculovirus infected insect Sf9 cell membranes using [gamma-32P]ATP as substrate preincubated for 20 mins followed by substrate addition measured after 30 mins by liquid scintillation counting
# In short: as §1, with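 “counted.” for “counted. Activity was taken as the 1 mM ouabain-sensitive fraction.”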
# [5] = tested on: Liver; assay: Metabolic stability in rat liver S9 fraction assessed as parent compound remaining at 1 uM after 60 mins relative to control; type: ADME, tissue-based; conditions: s9, 1 h
# [6] = tested on: Liver; assay: Metabolic stability in dog liver S9 fraction assessed as parent compound remaining at 1 uM after 60 mins relative to control; type: ADME, tissue-based, Canis lupus familiaris; conditions: s9, 1 h
# [7] = Metabolic stability in monkey liver S9 fraction assessed as parent compound remaining at 1 uM after 60 mins relative to control; type: ADME, tissue-based, Macaca mulatta; conditions: rhesus monkey, s9, 1 h
# [8] = tested on: Liver; assay: Metabolic stability in human liver S9 fraction assessed as parent compound remaining at 1 uM after 60 mins relative to control; type: ADME, tissue-based; conditions: s9, 1 h
# [9] = Apparent permeability from apical side to basolateral side in human Caco2 cells at 1 uM after 60 mins by HPLC-MS analysis; type: ADME, cell-based; conditions: caco-2, 1 h
# In short: (§2)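 Caco-2 monolayers were grown on Transwell filters, with test compound at 1 × 10^-6 M. Apical-to-basolateral flux was run at 37 °C with shaking, at pH 6.5 apical and pH 7.4 basolateral. Donor was sampled over 0–60 min and receiver at 60 min. Compound was quantified by full-scan HPLC-MS. Apparent permeability and percent recovery were derived from two determinations.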
# [10] = Apparent permeability from basolateral side to apical side in human Caco2 cells at 1 uM after 60 mins by HPLC-MS analysis; type: ADME, cell-based; conditions: caco-2, 1 h
# [11] = tested on: MCF7; assay: Antiproliferative activity against human MCF7 cells up to 100 uM after 72 hrs by AlamarBlue assay; type: cell-based; conditions: mcf7, 72 h
# [12] = Apparent permeability from apical side to basolateral side in human Caco2 cells assessed as drug recovery at 1 uM after 60 mins by HPLC-MS analysis; type: ADME, cell-based; conditions: caco-2, 1 h; in short: as §2
# [13] = Apparent permeability from basolateral side to apical side in human Caco2 cells assessed as drug recovery at 1 uM after 60 mins by HPLC-MS analysis; type: ADME, cell-based; conditions: caco-2, 1 h
# [14] = tested on: Rattus norvegicus; assay: Inhibition of rat sperm total motility at 5 mg/kg administered daily via oral gavage for 3 days by SYTO staining based microscopic method; type: functional, organism-based
# In short: (§3)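 Male rats were dosed daily by oral gavage, either at 5, 10 or 20 mg/kg for 3 days, or at 5 mg/kg for 3, 6, 9 or 12 days. Animals were then sacrificed and cauda epididymal sperm collected. Total and progressive motility were measured by CASA and compared with untreated controls. Values are mean ± SEM of three experiments.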
# [15] = tested on: Rattus norvegicus; assay: Inhibition of rat sperm progressive motility at 5 mg/kg administered daily via oral gavage for 3 days by SYTO staining based microscopic method; type: functional, organism-based; in short: as §3
# [16] = tested on: Rattus norvegicus; assay: Inhibition of rat sperm movement at 20 mg/kg administered via oral gavage for 3 days by SYTO staining based microscopic method relative to control; type: functional; conditions: 72 h; in short: as §3
# [17] = tested on: Rattus norvegicus; assay: Inhibition of rat sperm total motility at 5 mg/kg administered daily via oral gavage for 6 to 12 days by SYTO staining based microscopic method relative to control; type: functional; in short: as §3
# [18] = tested on: Rattus norvegicus; assay: Inhibition of rat sperm progressive motility at 5 mg/kg administered daily via oral gavage for 6 to 12 days by SYTO staining based microscopic method relative to control; type: functional; in short: as §3
compound,measurement,setting,value
C[C@]12C[C@@H](O)[C@H]3[C@@H](CC[C@]4(O)C[C@@H](O)C[C@@H](O)[C@]34CO)[C@@]1(O)CC[C@@H]2c1cn(Cc2ccccc2)nn1,Stability,[1],76%
same,IC50,[2],> 100 µM
same,inhibition (INH),[3],Not Active
same,IC50,[4],> 100 µM
same,Stability,[5],95%
same,Stability,[6],99%
same,Stability,[7],89%
same,Stability,[8],107%
same,Papp,[9],< 0.2 ×10⁻⁶ cm/s
same,Papp,[10],0.3 ×10⁻⁶ cm/s
same,Activity,[11],Non-Toxic
same,Drug recovery,[12],94%
same,Drug recovery,[13],98%
same,inhibition,[14],Active
same,inhibition,[15],Active
same,inhibition in vivo at 20 mg/kg,[16],50%
same,inhibition in vivo at 5 mg/kg,[17],40%
same,inhibition in vivo at 5 mg/kg,[18],50%
